PABP FP inh = PABP-poly(A) binding inhibition | inhibition, % at 35 µM | PABP-poly(A) RNA binding, fluorescence polarization | P11940 | actives 1% (n = 290,000);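 further: calls also rest on retests at 20 µM and on dose response follow-up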
Target sequence (P11940 whole entry, looked up): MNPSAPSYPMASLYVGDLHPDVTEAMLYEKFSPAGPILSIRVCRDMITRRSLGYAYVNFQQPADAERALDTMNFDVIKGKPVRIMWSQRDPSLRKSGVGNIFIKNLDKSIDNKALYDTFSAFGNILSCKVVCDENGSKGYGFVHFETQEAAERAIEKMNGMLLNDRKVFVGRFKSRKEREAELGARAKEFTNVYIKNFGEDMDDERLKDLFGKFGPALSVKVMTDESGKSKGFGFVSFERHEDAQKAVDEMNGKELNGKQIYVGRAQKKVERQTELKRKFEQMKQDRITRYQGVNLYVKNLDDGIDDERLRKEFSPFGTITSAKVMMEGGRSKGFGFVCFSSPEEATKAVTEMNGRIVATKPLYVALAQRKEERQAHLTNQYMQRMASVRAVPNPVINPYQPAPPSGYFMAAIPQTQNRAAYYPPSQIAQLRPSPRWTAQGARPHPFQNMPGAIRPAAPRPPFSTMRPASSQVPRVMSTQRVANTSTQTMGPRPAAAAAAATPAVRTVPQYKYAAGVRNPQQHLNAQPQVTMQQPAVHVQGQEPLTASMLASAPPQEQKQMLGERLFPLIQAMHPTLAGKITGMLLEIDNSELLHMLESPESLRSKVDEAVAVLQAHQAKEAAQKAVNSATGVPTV
eIF4H FP inh = inhibitors of RNA binding by human eIF4H; inhibition, % at 35 µM; Q15056; eIF4H fluorescence polarization binding assay; actives 0.94% (n = 290,000);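 further: calls also rest on retests at 20 µM and on dose response follow-up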
PABP1 MLLE inh = inhibitors of microRNA-mediated deadenylation, human PABP1 MLLE binding; actives 0.36% (n = 360,000); GST-MLLE / FITC-PAM2 fluorescence polarization; AID 588489; inhibition, % at 20 µM; in the data active means inhibition above about 35%, passing the limit was not always enough;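 further: plate controls were DMSO wells with GST-MLLE for no effect and wells lacking GST-MLLE protein for full effect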
core dimer inh = HCV core protein dimerization inhibition. TR-FRET GST/Flag-core106 dimerization, 1536-well. inhibition, % at 5 µM. actives 0.33% (n = 300,000). AID 1899;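 active means inhibition above the mean of all tested compounds plus 3 SD, set per screening campaign, cut at about 45% in these data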
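assay system = GST-tagged and Flag-tagged HCV core protein residues 1-106 | controls = unlabelled core106 and no-GST-core106 wells | incubation = compound-protein-antibody incubation 4 h at 22.5 °C | probe or stimulus = Eu donor and XL665 acceptor anti-tag antibodies | read-out = % inhibition based on acceptor/donor emission ratio | signal = TR-FRET 671 and 617 nm emission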
DNA FID counter-1 = fluorescent intercalator displacement, NS3 helicase counter-screen; DNA fluorescent intercalator displacement, fluorescence; inhibition, % at 7.9 µM; actives 0.17% (n = 290,000); AID 1845; in the data active means inhibition above about 37%;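 further: 0% = vehicle and 100% = reference compound; higher means more ethidium bromide displaced from hairpin DNA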
HCV NS3 hel inh = blocks Hepatitis C virus NS3 helicase unwinding; NS3 helicase DNA unwinding, Cy5 molecular beacon fluorescence; inhibition, % at 10.9 µM; actives 0.56% (n = 290,000);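 active means inhibition above the mean of all tested compounds plus 3 SD, set per campaign, cut at about 35% in these data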;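 further: 0% = DMSO wells and 100% = thioflavine S control wells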
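Assay system: hepatitis C virus NS3 helicase domain fragment enzyme. Also added: annealed dual-labelled DNA beacon duplex, ATP-started. Timing: 1 h reaction at 25 °C, ATP-initiated. Technique: Cy5 fluorescence at 0 and 60 min, beacon hairpin quenching. Evaluation: % inhibition of unwinding. Replication: one well per compound.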
NS3 hel confirm = HCV NS3 helicase inhibition, confirmation assay; NS3 helicase DNA unwinding, Cy5 molecular beacon fluorescence; shares compounds with HCV NS3 hel inh; actives 31% (n = 1,600); inhibition, % at 10.9 µM;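 active means inhibition above the mean of all tested compounds plus 3 SD, cutoff set per campaign, cut at about 36% in these data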
DNA FID counter-2 = counter-screen for HCV NS3 helicase inhibitors: DNA intercalator displacement; shares compounds with HCV NS3 hel inh; DNA fluorescent intercalator displacement, fluorescence; actives 4% (n = 1,600); inhibition, % at 7.9 µM; in the data active means inhibition above about 37%;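 further: 0% = vehicle and 100% = reference compound; higher means more displacement of ethidium bromide from the DNA hairpin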
DNA FID DR = displaces fluorescent intercalator from DNA, HCV helicase counter-screen; shares compounds with HCV NS3 hel inh; fluorescent intercalator displacement from DNA, fluorescence; IC50, µM; 120 tested, under 10 active
* marks the source's active call; other numbers are inactive results; i = inactive; ? = inconclusive; · = not tested or not shown; + = active, no number. This is a sample that favours compounds with a hit; in the whole collection about 2% have one here. Unless noted, how the calls were made is not given here.

SMILES	PABP FP inh	eIF4H FP inh	PABP1 MLLE inh	core dimer inh	DNA FID counter-1	HCV NS3 hel inh	NS3 hel confirm	DNA FID counter-2	others
CCOC(=O)N1CCN(C(=O)CSCc2nc(-c3ccccc3C)oc2C)CC1	2	-6	31	0	-32	-2	·	·
Nc1c(C(=O)CSc2nc3ccccc3o2)c(=O)[nH]c(=O)n1C1CC1	·	·	8	·	·	·	·	·
COc1ccc(S(=O)(=O)/N=C2/NC(=O)/C(=C/c3ccco3)S2)cc1	-5	92	-3	2	-21	37*	78*	-2	DNA FID DR=>79
CC(=O)OCCc1c2ccccc2c(CCCN(C)C)c2ccccc12	·	·	1	-2	·	·	·	·
O=C(Nn1c(COc2ccccc2)nc2ccccc2c1=O)C(Cl)(Cl)Cl	-1	1	-2	·	-9	-6	·	·
C=CCn1c(=O)/c(=C2/SC(C)=C(C)N2CC)s/c1=C1/C(=O)N(C)C(=S)N1c1ccccc1	·	·	·	·	-3	9	·	·
CCOC(=O)C1=C(C)NC(C)=C(C(=O)OC)C1c1ccco1 (stereo unspecified)	3	12	3	-3	-6	37*	-5	10
COc1ccccc1Nc1ccc(C(=O)NCc2cccs2)cn1	0	7	-7	5	-13	0	·	·
CCCOc1ccc2ccccc2c1/C=C1\SC(=O)NC1=O	8	8	-17	10	-27	36*	30	-21
CCc1cc2cc3c(cc2nc1SCC(=O)Nc1c[nH]c(=O)[nH]c1=O)OCO3	-7	2	11	-12	-16	41*	-3	2
O=C(Nc1ccc2c3c(cccc13)CC2)c1ccccc1	·	·	-10	·	·	·	·	·
Cc1ccc(N2C(=O)/C(=C/c3ccco3)SC2=S)cc1	4	84	12	15	-1	10	·	·
CCOC(=O)c1c(C)[nH]c(C(=O)N/N=C/c2cc([N+](=O)[O-])ccc2O)c1C	3	32	-15	0	-6	21	·	·
COc1ccc(C(=O)CC(=O)C(=O)Nc2ccc([N+](=O)[O-])cc2C)cc1	-4	5	13	1	-14	37*	-8	-7
O=C(O)c1ccccc1N1C(=O)C2C3c4ccccc4C(Br)(c4ccccc43)C2C1=O (stereo unspecified)	0	0	-1	2	-18	40*	42*	-21
COc1cc(/C=C(\CC(=O)O)c2nc3ccccc3s2)cc(OC)c1O	-4	-4	-8	-2	-31	4	·	·
COc1ccccc1NC(=O)/C=C\c1ccco1	6	6	7	7	-11	53*	-10	-1
CC(=O)Nc1ccc(S(=O)(=O)NCCNS(=O)(=O)c2ccc(NC(C)=O)cc2)cc1	-1	-6	-2	-5	5	3	·	·
C[C@@H]1CN([C@@H](C)CO)C(=O)CCCn2nncc2CO[C@@H]1CN(C)S(=O)(=O)c1ccc(Oc2ccccc2)cc1	·	·	-7	·	·	·	·	·
O=C(c1ccco1)N1CCCC(c2nc3c(nnn3Cc3c(Cl)cccc3Cl)c(=O)[nH]2)C1 (stereo unspecified)	0	-11	-6	18	-42	4	·	·
O=C(NNC(=S)NC1CCCCC1)c1sc2ccccc2c1Cl	1	15	14	11	-26	48*	46*	-18
Cc1ccc(/C(O)=C2/C(=O)C(=O)N(c3ccccn3)C2c2ccc([N+](=O)[O-])cc2)cc1 (stereo unspecified)	9	-10	-5	18	-41	36*	28	-21
Oc1c(Br)cc(Br)cc1C=Nc1cccnc1	31	32	39*	-19	3	14	·	·
Cc1ccc(S(=O)(=O)Nc2ccc(Br)cc2/C=N/n2cnnc2)cc1	-4	-2	-3	2	-2	36*	38*	-8
COc1cccc(-n2c(SCc3cc(=O)oc4cc(O)c(O)cc34)nc3ccccc3c2=O)c1	-10	106	-6	8	20	86*	134*	1	DNA FID DR=>79
SMILES	PABP FP inh	eIF4H FP inh	PABP1 MLLE inh	core dimer inh	DNA FID counter-1	HCV NS3 hel inh	NS3 hel confirm	DNA FID counter-2	others
CC1C/C(=C/c2cccs2)C(=O)/C(=C/c2cccs2)C1 (stereo unspecified)	-1	74	-19	33	-7	32	·	·
COc1ccc(NC(=O)N2CCCC2C(=O)NCc2cccs2)cc1 (stereo unspecified)	2	-1	-4	5	-8	1	·	·
CCOC(=O)N1CCN(C(=O)c2ccc(Cl)c(NC(=O)c3cccs3)c2)CC1	·	·	-6	·	·	·	·	·
CC1CCCCC1NC(=O)COC(=O)c1ccc2c(c1)NC(=O)CS2 (stereo unspecified)	·	·	15	·	·	·	·	·
Cc1ccc(F)c(NC(=S)Nc2cccc3ccccc23)c1	16	7	15	8	1	52*	4	6
CC(C)CNC(=O)COC(=O)c1c2c(nc3ccccc13)/C(=C/c1cccs1)CC2	-11	28	3	13	-15	74*	-8	-9
COC(=O)[C@H]1C[C@H](OC(=O)NCc2ccco2)[C@@]2(O)CN(S(=O)(=O)c3ccc(C)cc3)CC2[C@H]1C(=O)OC (stereo partly specified)	·	·	-20	·	·	·	·	·
CC[n+]1ccc(/C=C2\Sc3ccccc3N2CCCS(=O)(=O)[O-])c2ccccc21	55*	0	-143	3	-2	6	·	·
COc1ccc2c(c1)O/C(=C\c1ccco1)C2=O	42	50	-13	-4	-8	44*	-1	24
C(=C\c1ccccc1)/CN1CCN(C(c2cccc3ccccc23)c2nnnn2C2CCCC2)CC1 (stereo unspecified)	·	·	-8	·	·	·	·	·
O=C(CSc1ccccn1)N/N=C/c1ccccc1[N+](=O)[O-]	120*	+	-5	-6	0	6	·	·
Nc1nc(SCc2ccccc2)cc(SCc2ccccc2)n1	·	·	1	·	·	·	·	·
NC(=O)CSCc1nc2ccccc2s1	54*	55*	24	4	-2	6	·	·
Cc1c(CC(=O)NCC(=O)O)c(=O)oc2cc3occ(-c4ccccc4)c3cc12	16	1	-3	3	-13	38*	51*	-29
COc1ccc(C2C(C(=O)c3ccco3)=C(O)C(=O)N2c2nnc(C)s2)cc1 (stereo unspecified)	?	?	36	-5	-9	1	·	·
O=C(C1=C(O)C(=O)N(CCN2CCOCC2)C1c1cccc(F)c1)c1cc2ccccc2o1 (stereo unspecified)	4	12	-2	1	-45	4	·	·
O=C1NC(c2ccccc2)=N/C1=C/c1ccco1	-29	92	0	-14	-1	14	·	·
